According to ChEMBL document CHEMBL3797182, “In vitro evaluation of imidazo[4,5-c]quinolin-2-ones as gametocytocidal antimalarial agents” (Bioorg Med Chem Lett, 2016):

Experiments:
Plasmodium falciparum [1] = assay: Gametocytocidal activity against Plasmodium falciparum after 72 hrs by Alamar Blue assay; format: functional, organism-based
Plasmodium falciparum [2] = assay: Antimalarial activity against chloroquine-sensitive asexual blood stage of Plasmodium falciparum 3D7 infected in RBC after 72 hrs by SYBR Green assay; format: functional, organism-based; details: 3D7, 72 h
In short: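 Asexual blood-stage P. falciparum 3D7 (chloroquine-sensitive) parasites. 1536-well format, 11-point dose-response, duplicate tests. Torin 2 served as positive control and DMSO as negative control.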

Plasmodium falciparum [3] = assay: Gametocytocidal activity against chloroquine-sensitive late gametocytic stage (III to V) of Plasmodium falciparum 3D7 after 72 hrs by Alamar Blue assay; format: functional, organism-based; details: 3D7, 72 h
In short: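 Late-stage (III–V) P. falciparum 3D7 gametocytes. AlamarBlue redox indicator reads cytosolic metabolic activity as a measure of gametocyte viability. 1536-well format, 11-point dose-response, duplicates. Torin 2 positive control, DMSO negative control.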

HepG2 = assay: Cytotoxicity against human HepG2 cells assessed as cell viability after 24 hrs; format: cell-based; details: HepG2, 24 h
In short: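 HepG2 cell viability as general cytotoxicity. 1536-well, 11-point dose-response in duplicate, top concentration 46 μM. Torin 2 positive control, DMSO negative control.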

Plasmodium falciparum [4] = assay: Selectivity ratio of IC50 for chloroquine-sensitive late gametocytic stage (III to V) of Plasmodium falciparum 3D7 to IC50 for chloroquine-sensitive asexual blood stage of Plasmodium falciparum 3D7; format: functional

IC50 (Plasmodium falciparum [2])	Structure (SMILES)	IC50 (Plasmodium falciparum [1])	IC50 (Plasmodium falciparum [3])	IC50 (HepG2)	Ratio IC50 (Plasmodium falciparum [4])
	Nc1ccc(-c2ccc3ncc4ccc(=O)n(-c5cccc(C(F)(F)F)c5)c4c3c2)cn1	8 nM			
733 nM	Cc1ccc(-c2ccc3ncc4c(c3c2)n(-c2cccc(C(F)(F)F)c2)c(=O)n4C)cc1		524 nM	> 45000 nM	1
